Experimental data published in paper PMC11638873 (Molecular Therapy, 2024).
Several values for one entry are separate records, joined by “and”; a condition that tells them apart may be missing. Identical values can stand only once.

Columns and labels:
[1] = cited from earlier work
[2] = tested on: human liver microsomes (CYP, UGT); assay: In vitro metabolism on human liver microsomes; assay type: in vitro ADME; details: for glucuronate metabolite detection after HLM incubation: with cofactors for UGT activity
How it was run: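 Test compound (1 mM) incubated at 37 °C with pooled HLMs from 50 donors of both sexes (20 mg protein/mL). Buffer was 100 mM potassium phosphate or 100 mM Tris-HCl, pH 7.4, each with 20 mM NADPH. Reactions stopped with acetonitrile at 0, 5, 30 and 60 min; supernatant analysed by HPLC-MS. % remaining vs 0 min; mean ± SEM; one-way ANOVA vs time 0.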

[3] = tested on: CFTR (G542X nonsense mutation); assay type: in vivo, mouse; details: 60 mg/kg daily oral, 15 days
How it was run: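 G542X homozygous mice (n = 5, genotyped by allele-specific PCR) gavaged daily from P21 for 15 days; 3 WT and 3 mutant mice given water as vehicle. Lung RNA (20–25 mg tissue) for real-time RT-PCR. Lung protein (40 mg tissue, RIPA plus 1% protease inhibitors, Bradford) for western blot, normalized to tubulin and negative control. Triplicate per mouse; mean ± SEM; two-way ANOVA vs untreated mutant.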

[4] = Biodistribution study after single oral dose in wild-type C57BL/6 mice; assay type: in vivo, mouse; details: 60 mg/kg single oral dose
[5] = assay type: in vivo, mouse; details: 60 mg/kg daily oral
How it was run: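 Homozygous G542X mice were dosed orally once daily from P21 for 15 days. Controls were 3 WT and 3 mutant mice given water. Afterwards, isolated tissues from each group were stained with hematoxylin and eosin to check for tissue damage.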

[6] = tested on: premature termination codons (PTCs) / natural termination codons (NTCs); details: cited from earlier work

metabolic consumption after HLM incubation ([2]; after 60 min, HLM condition not specified) [%]	Compound	tolerability in vivo [1]	metabolic stability in HLM compared to PTC124 ([2]; CYP, UGT and other liver microsome enzymes)	consumption after HLM incubation ([2]; after 60 min, CYP-DPBS condition) [%]	consumption after HLM incubation ([2]; after 60 min, CYP-Tris condition) [%]	consumption after HLM incubation ([2]; after 60 min, CYP/UGT-DPBS condition) [%]	consumption after HLM incubation ([2]; after 60 min, CYP/UGT-Tris condition) [%]	glucuronate metabolite detection after HLM incubation [2]	lung CFTR mRNA expression (real-time RT-PCR) ([3]; CFTR G542X/G542X mice, vs untreated mutant)	CFTR detection in lung sections (IHC), apical membranes of pulmonary ducts ([3]; mouse M2)	last detection in lungs [4] [h]	concentration in kidneys (individual mice) ([4]; 45 min, found in two mice)	concentration in pancreas ([4]; 45 min to 2 h)	average plasma concentration ([4]; 24 h) [g/mL]	tissue damage after chronic administration (H&E staining) ([5]; 15 days)	tolerability of oral treatment for 2 weeks ([5]; CFTR G542X/G542X mice)	specificity for PTCs [6]
	CC(=O)Nc1noc(C)n1 [NV848, N-(5-methyl-1,2,4-oxadiazol-3-yl)acetamide]	good tolerability in vivo	higher metabolic stability compared to PTC124	14.62	5.27	5.65	13.04	no glucuronate metabolites were detected	increase in CFTR mRNA expression	intensity similar to CFTR^WT	2	145 ng/g and 794 ng/g	stable concentrations from 45 min to 2 h	0.06	no signs of tissue damage	well tolerated in mice and did not cause toxicity	specificity for PTCs without interfering with NTCs
46.25	O=C(O)c1cccc(-c2noc(-c3ccccc3F)n2)c1 [PTC124, reference compound]							glucuronate derivative was the primary metabolite detected									
